Laboratory results as given in ChEMBL document CHEMBL1126849, “Synthesis of A-ring fluorinated derivatives of (17 alpha,20E/Z)-[125I]iodovinylestradiols: effect on receptor binding and receptor-mediated target tissue uptake” (J Med Chem, 1993).

Assays:
Rattus norvegicus [1] = assay: Biodistribution in blood of immature female rat after 1 hr administration of 3 micro Ci (111 kBq) in the absence of 60 microg estradiol; format: ADME, organism-based; details: in vivo
Outline: (§1)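 Immature female Long Evans rats (21–24 days, 45–70 g), unanesthetized in retention cages, given 3 µCi (111 kBq) 125I-labeled steroid i.v. via lateral tail vein. Vehicle was ethanol diluted in saline containing 1% Tween-80, giving 9% ethanol final. The blocking group received 60 µg unlabeled estradiol co-injected. Rats were killed under ether by axillary bleeding, and tissues were KCl-washed and gamma-counted. Data are %ID/g, mean ± SE, n=3–5.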

Rattus norvegicus [2] = assay: Biodistribution in fat of immature female rat after 5 hour administration of 3 micro Ci (111 kBq) in the absence of 60 microg estradiol; format: ADME, organism-based, Adipose tissue; details: in vivo; outline: as §1
Rattus norvegicus [3] = assay: Biodistribution in uterus of immature female rat after 1 hr administration of 3 micro Ci (111 kBq) in the absence of 60 microg estradiol; format: ADME, organism-based; details: in vivo
Outline: (§2)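 Immature female Long Evans rats (21–24 days, 45–70 g), 3–5 per group, unanesthetized in retention cages, given 3 μCi (111 kBq) 125I-labeled steroid by lateral tail vein. Vehicle: ethanol diluted with saline containing 1% Tween-80, final ethanol 9%. +E2 group co-injected 60 μg unlabeled estradiol (1 h only). Killed under ether; tissues KCl-washed, weighed, gamma-counted. Output: %ID/g (mean, SE) and uterus to blood or nontarget (muscle, spleen, lungs) ratios.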

Rattus norvegicus [4] = assay: Biodistribution in spleen of immature female rat after 1 hr administration of 3 micro Ci (111 kBq) in the absence of 60 microg estradiol; format: ADME, organism-based; details: in vivo
Outline: (§3)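 Immature female Long Evans rats (21–24 days, 45–70 g), three to five per group, given 125I-labeled steroid (3 μCi, 111 kBq) by lateral tail vein without anesthesia. Vehicle: ethanol diluted in saline with 1% Tween-80, final ethanol 9%, 0.22 μm filtered. +E2 groups received 60 μg unlabeled estradiol co-injected. Killed under ether at set times; tissues KCl-washed, blotted, weighed, gamma counted; %ID/g, mean with SE.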

Rattus norvegicus [5] = assay: Biodistribution in uterus / blood of immature female rat after 5 hour administration of 3 micro Ci (111 kBq) in the absence of 60 microg estradiol; format: ADME, organism-based; details: in vivo
Outline: (§4)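 Same in vivo procedure: immature female Long Evans rats (21–24 days), three to five per group, 3 μCi (111 kBq) tracer i.v. via tail vein in 9% ethanol/saline/1% Tween-80, ± 60 μg estradiol co-injected at 1 h. Uterus %ID/g (gamma counting) divided by blood, or by nontarget organ (muscle, spleen, lungs), %ID/g to give ratios.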

Rattus norvegicus [6] = assay: Biodistribution in lungs of immature female rat after 1 hr administration of 3 micro Ci (111 kBq) in the absence of 60 microg estradiol; format: ADME, organism-based, Lung; details: in vivo; outline: as §1
Rattus norvegicus [7] = assay: Biodistribution in fat of immature female rat after 1 hr administration of 3 micro Ci (111 kBq) in the presence of (+E2); format: ADME, organism-based, Adipose tissue; details: in vivo; outline: as §1
Rattus norvegicus [8] = assay: Biodistribution in kidney of immature female rat after 5 hour administration of 3 micro Ci (111 kBq) in the absence of 60 microg estradiol; format: ADME, organism-based; details: in vivo; outline: as §1
Rattus norvegicus [9] = assay: Biodistribution in muscle of immature female rat after 1 hr administration of 3 micro Ci (111 kBq) in the absence of 60 microg estradiol; format: ADME, organism-based, Muscle tissue; details: in vivo; outline: as §3
Rattus norvegicus [10] = assay: Biodistribution in uterus / blood of immature female rat after 1 hr administration of 3 micro Ci (111 kBq) in the presence of (+E2); format: ADME, organism-based; details: in vivo; outline: as §4
[11] = biological target: Estrogen receptor (Mus musculus) (UniProt O08537+P19785); assay: Relative binding affinity (RBA) against murine cytoplasmic estrogen receptor incubated at 0-4 degree Celsius for 18 hours; format: protein assay
Outline: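 Competitive binding on murine uterine cytoplasmic extract with 20 nM [3H]estradiol and competitor steroids at 2 nM–20 μM, incubated 18 h at 0–4 °C. RBA = 100 × ratio of […] concentration giving 50% competition for specific binding. Mean of three experiments with SD.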

Rattus norvegicus [12] = assay: Biodistribution in thyroid of immature female rat after 3 hour administration of 3 micro Ci (111 kBq) in the absence of 60 microg estradiol; format: ADME, organism-based, Thyroid gland; details: in vivo; outline: as §3
Rattus norvegicus [13] = assay: Biodistribution in fat of immature female rat after 12 hour administration of 3 micro Ci (111 kBq) in the absence of 60 microg estradiol; format: ADME, organism-based, Adipose tissue; details: in vivo; outline: as §1
Rattus norvegicus [14] = assay: Biodistribution in kidney of immature female rat after 1 hr administration of 3 micro Ci (111 kBq) in the absence of 60 microg estradiol; format: ADME, organism-based; details: in vivo; outline: as §1
Rattus norvegicus [15] = assay: Biodistribution in lungs of immature female rat after 12 hour administration of 3 micro Ci (111 kBq) in the absence of 60 microg estradiol; format: ADME, organism-based, Lung; details: in vivo; outline: as §3
Rattus norvegicus [16] = assay: Biodistribution in muscle of immature female rat after 3 hour administration of 3 micro Ci (111 kBq) in the absence of 60 microg estradiol; format: ADME, organism-based, Muscle tissue; details: in vivo; outline: as §3
Rattus norvegicus [17] = assay: Biodistribution in muscle of immature female rat after 12 hour administration of 3 micro Ci (111 kBq) in the absence of 60 microg estradiol; format: ADME, organism-based, Muscle tissue; details: in vivo; outline: as §3
Rattus norvegicus [18] = assay: Biodistribution in fat of immature female rat after 1 hr administration of 3 micro Ci (111 kBq) in the absence of 60 microg estradiol; format: ADME, organism-based, Adipose tissue; details: in vivo; outline: as §1
Rattus norvegicus [19] = assay: Biodistribution in uterus / spleen, muscle, lungs of immature female rat after 3 hour administration of 3 micro Ci (111 kBq) in the absence of 60 microg estradiol; format: ADME, organism-based; details: in vivo; outline: as §2
Rattus norvegicus [20] = assay: Biodistribution in blood of immature female rat after 12 hour administration of 3 micro Ci (111 kBq) in the absence of 60 microg estradiol; format: ADME, organism-based; details: in vivo; outline: as §1
Rattus norvegicus [21] = assay: Biodistribution in thyroid of immature female rat after 12 hour administration of 3 micro Ci (111 kBq) in the absence of 60 microg estradiol; format: ADME, organism-based, Thyroid gland; details: in vivo; outline: as §3
Rattus norvegicus [22] = assay: Biodistribution in kidney of immature female rat after 3 hour administration of 3 micro Ci (111 kBq) in the absence of 60 microg estradiol; format: ADME, organism-based; details: in vivo; outline: as §1
Rattus norvegicus [23] = assay: Biodistribution in uterus / spleen, muscle, lungs of immature female rat after 1 hr administration of 3 micro Ci (111 kBq) in the presence of (+E2); format: ADME, organism-based; details: in vivo; outline: as §4
Rattus norvegicus [24] = assay: Biodistribution in lungs of immature female rat after 5 hour administration of 3 micro Ci (111 kBq) in the absence of 60 microg estradiol; format: ADME, organism-based, Lung; details: in vivo; outline: as §3
Rattus norvegicus [25] = assay: Biodistribution in spleen of immature female rat after 5 hour administration of 3 micro Ci (111 kBq) in the absence of 60 microg estradiol; format: ADME, organism-based; details: in vivo; outline: as §3
Rattus norvegicus [26] = assay: Biodistribution in blood of immature female rat after 1 hr administration of 3 micro Ci (111 kBq) in the presence of (+E2); format: ADME, organism-based; details: in vivo; outline: as §1
Rattus norvegicus [27] = assay: Biodistribution in spleen of immature female rat after 12 hour administration of 3 micro Ci (111 kBq) in the absence of 60 microg estradiol; format: ADME, organism-based; details: in vivo; outline: as §3
Rattus norvegicus [28] = assay: Biodistribution in liver of immature female rat after 5 hour administration of 3 micro Ci (111 kBq) in the absence of 60 microg estradiol; format: ADME, organism-based; details: in vivo; outline: as §1
Rattus norvegicus [29] = assay: Biodistribution in uterus / blood of immature female rat after 3 hour administration of 3 micro Ci (111 kBq) in the absence of 60 microg estradiol; format: ADME, organism-based; details: in vivo; outline: as §4
Rattus norvegicus [30] = assay: Biodistribution in thyroid of immature female rat after 1 hr administration of 3 micro Ci (111 kBq) in the absence of 60 microg estradiol; format: ADME, organism-based, Thyroid gland; details: in vivo; outline: as §3

Chain of Estrogen receptor (Mus musculus) (O08537 whole entry, looked up): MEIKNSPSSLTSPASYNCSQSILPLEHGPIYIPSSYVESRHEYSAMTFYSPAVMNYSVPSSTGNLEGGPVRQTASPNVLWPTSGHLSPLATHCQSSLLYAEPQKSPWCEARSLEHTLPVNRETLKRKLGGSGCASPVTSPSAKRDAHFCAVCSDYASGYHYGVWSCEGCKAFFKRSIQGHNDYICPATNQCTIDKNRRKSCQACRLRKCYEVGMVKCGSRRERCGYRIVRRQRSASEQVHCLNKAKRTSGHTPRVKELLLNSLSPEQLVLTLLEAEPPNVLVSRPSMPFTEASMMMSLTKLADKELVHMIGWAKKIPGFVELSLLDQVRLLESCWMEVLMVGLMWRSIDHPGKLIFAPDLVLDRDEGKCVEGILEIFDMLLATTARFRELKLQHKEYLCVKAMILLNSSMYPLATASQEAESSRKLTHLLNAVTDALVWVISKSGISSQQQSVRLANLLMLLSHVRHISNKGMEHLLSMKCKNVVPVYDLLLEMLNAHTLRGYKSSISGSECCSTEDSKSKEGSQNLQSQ
Chain of Estrogen receptor (Mus musculus) (P19785 whole entry, looked up): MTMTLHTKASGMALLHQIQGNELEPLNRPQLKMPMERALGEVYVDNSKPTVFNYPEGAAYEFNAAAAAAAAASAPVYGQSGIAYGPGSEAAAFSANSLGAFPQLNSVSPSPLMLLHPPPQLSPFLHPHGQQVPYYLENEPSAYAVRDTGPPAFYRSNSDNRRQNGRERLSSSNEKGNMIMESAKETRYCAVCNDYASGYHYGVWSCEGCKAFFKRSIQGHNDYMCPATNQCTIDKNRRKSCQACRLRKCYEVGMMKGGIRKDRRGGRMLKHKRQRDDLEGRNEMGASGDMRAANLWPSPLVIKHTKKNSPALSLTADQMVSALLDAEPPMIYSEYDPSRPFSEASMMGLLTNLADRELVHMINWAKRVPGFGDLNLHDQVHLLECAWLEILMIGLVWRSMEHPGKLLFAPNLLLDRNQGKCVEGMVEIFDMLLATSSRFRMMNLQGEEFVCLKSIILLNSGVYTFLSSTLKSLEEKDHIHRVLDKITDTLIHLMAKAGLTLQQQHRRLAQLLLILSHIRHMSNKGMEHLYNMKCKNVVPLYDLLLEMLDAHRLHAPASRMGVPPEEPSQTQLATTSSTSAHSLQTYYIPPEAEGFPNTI

| ID/g (Rattus norvegicus [1]) [%] | ID/g (Rattus norvegicus [2]) [%] | ID/g (Rattus norvegicus [3]) [%] | ID/g (Rattus norvegicus [4]) [%] | uterus to blood ratio (Rattus norvegicus [5]) [%] | ID/g (Rattus norvegicus [6]) [%] | ID/g (Rattus norvegicus [7]) [%] | ID/g (Rattus norvegicus [8]) [%] | ID/g (Rattus norvegicus [9]) [%] | uterus/blood %ID/g ratio (Rattus norvegicus [10]) [%] | RBA [11] | ID/g (Rattus norvegicus [12]) [%] | ID/g (Rattus norvegicus [13]) [%] | ID/g (Rattus norvegicus [14]) [%] | ID/g (Rattus norvegicus [15]) [%] | ID/g (Rattus norvegicus [16]) [%] | ID/g (Rattus norvegicus [17]) [%] | ID/g (Rattus norvegicus [18]) [%] | Uterus to nontarget tissue (spleen, muscle, lungs) uptake ratio (Rattus norvegicus [19]) [%] | ID/g (Rattus norvegicus [20]) [%] | other results | Compound |
| --- | --- | --- | --- | --- | --- | --- | --- | --- | --- | --- | --- | --- | --- | --- | --- | --- | --- | --- | --- | --- | --- |
| 0.38 | 4.59 | 4.71 | 0.68 | 16.4 | 1.47 | 5.65 | 0.89 | 0.75 | 2.68 | 36.4 | 70 | 1.67 | 1.41 | 0.23 | 0.43 | 0.16 | 0.03 | 7.15 | 0.17 | ID/g (Rattus norvegicus [21]): 217%; ID/g (Rattus norvegicus [22]): 0.95%; uterus-to-nontarget tissue uptake ratio (Rattus norvegicus [23]): 0.85%; ID/g (Rattus norvegicus [24]): 0.77%; ID/g (Rattus norvegicus [25]): 0.8%; ID/g (Rattus norvegicus [26]): 0.44%; ID/g (Rattus norvegicus [27]): 0.19%; ID/g (Rattus norvegicus [28]): 3.6%; uterus to blood %ID/g ratio (unitless) (Rattus norvegicus [29]): 17.28%; ID/g (Rattus norvegicus [30]): 61% | C[C@@H]1Cc2c(ccc(O)c2F)[C@H]2CC[C@@]3(C)[C@@H](CC[C@@]3(O)/C=C/I)[C@H]12 |
| 0.44 | 1.7 | 3.55 | 1.16 | 10.01 | 0.71 | 1.39 | 0.67 | 0.45 | 1.16 | 36.8 | 304 | 0.89 | 1.07 | 0.24 | 0.28 | 0.16 | 1.3 | 8.32 | 0.21 | ID/g (Rattus norvegicus [21]): 898%; ID/g (Rattus norvegicus [22]): 0.85%; uterus-to-nontarget tissue uptake ratio (Rattus norvegicus [23]): 0.88%; ID/g (Rattus norvegicus [24]): 0.48%; ID/g (Rattus norvegicus [25]): 0.57%; ID/g (Rattus norvegicus [26]): 0.45%; ID/g (Rattus norvegicus [27]): 0.25%; ID/g (Rattus norvegicus [28]): 1.36%; uterus to blood %ID/g ratio (unitless) (Rattus norvegicus [29]): 10.6%; ID/g (Rattus norvegicus [30]): 145% | C[C@@H]1Cc2c(ccc(O)c2F)[C@H]2CC[C@@]3(C)[C@@H](CC[C@@]3(O)/C=C\I)[C@H]12 |
